These results are taken from ChEMBL document CHEMBL4368925, “Design, synthesis, and screening of novel ursolic acid derivatives as potential anti-cancer agents that target the HIF-1α pathway” (Bioorg Med Chem Lett, 2019).

Molecules are shown by their SMILES.

The subject of this experiment is Hep 3B2. Kind of experiment: Cytotoxicity against human Hep3B cells assessed as reduction in cell viability after 24 hrs in normoxic condition by MTT assay. It counts as cell-based. In outline: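 Hep3B viability by MTT assay after 24 h compound treatment under normoxia; table values are means, n=3.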
(Formazan colour is commonly taken as a measure of viable cells.)
One may read the IC50 as the concentration that gives 50% inhibition. As to `C[C@H]1[C@H](C)CC[C@]2(C(=O)O)CC[C@]3(C)C(=CC[C@@H]4[C@@]5(C)CC/C(=N\NC(=N)N)C(C)(C)[C@@H]5CC[C@]43C)[C@H]12`, the half-maximal inhibitory concentration (IC50) is above 100 µM.

For the compound `C[C@H]1[C@H](C)CC[C@]2(C(=O)O)CC[C@]3(C)C(=CC[C@@H]4[C@@]5(C)CC(=C\c6ccccc6Br)/C(=N\NC(=N)N)C(C)(C)[C@@H]5CC[C@]43C)[C@H]12`, the IC50 was above 100 µM.

As for `C[C@H]1[C@H](C)CC[C@]2(C(=O)O)CC[C@]3(C)C(=CC[C@@H]4[C@@]5(C)CC(=C\c6ccco6)/C(=N\NC(=N)N)C(C)(C)[C@@H]5CC[C@]43C)[C@H]12`, the IC50 was above 100 µM.

As to `C[C@H]1[C@H](C)CC[C@]2(C(=O)O)CC[C@]3(C)C(=CC[C@@H]4[C@@]5(C)CC(=C\c6cccs6)/C(=N\NC(=N)N)C(C)(C)[C@@H]5CC[C@]43C)[C@H]12`, the IC50 was above 100 µM.

With `C[C@H]1[C@H](C)CC[C@]2(C(=O)O)CC[C@]3(C)C(=CC[C@@H]4[C@@]5(C)CC/C(=N\NC(N)=S)C(C)(C)[C@@H]5CC[C@]43C)[C@H]12`, the concentration for half-maximal inhibition (IC50) is above 100 µM.

As for `C[C@H]1[C@H](C)CC[C@]2(C(=O)O)CC[C@]3(C)C(=CC[C@@H]4[C@@]5(C)CC(=C\c6cccc(Cl)c6)/C(=N\NC(=N)N)C(C)(C)[C@@H]5CC[C@]43C)[C@H]12`, the IC50 is above 100 µM.

For `Cc1ccc(/C=C2\C[C@]3(C)[C@H]4CC=C5[C@@H]6[C@@H](C)[C@H](C)CC[C@]6(C(=O)O)CC[C@@]5(C)[C@]4(C)CC[C@H]3C(C)(C)\C2=N\NC(=N)N)cc1`, the concentration for half-maximal inhibition (IC50) was above 100 µM.

Turning to `COC(=O)[C@]12CC[C@@H](C)[C@H](C)[C@H]1C1=CC[C@@H]3[C@@]4(C)CC/C(=N\NC(=N)N)C(C)(C)[C@@H]4CC[C@@]3(C)[C@]1(C)CC2`, the IC50 is above 100 µM.

Regarding `C[C@H]1[C@H](C)CC[C@]2(C(=O)O)CC[C@]3(C)C(=CC[C@@H]4[C@@]5(C)CC(=C\c6cccc(Br)c6)/C(=N\NC(=N)N)C(C)(C)[C@@H]5CC[C@]43C)[C@H]12`, the 50% inhibitory concentration (IC50) is above 100 µM.

Take `C[C@H]1[C@H](C)CC[C@]2(C(=O)O)CC[C@]3(C)C(=CC[C@@H]4[C@@]5(C)CC(=C\c6cccc7ccccc67)/C(=N\NC(=N)N)C(C)(C)[C@@H]5CC[C@]43C)[C@H]12`: the IC50 was above 100 µM.

Consider `CCOC(=O)[C@]12CC[C@@H](C)[C@H](C)[C@H]1C1=CC[C@@H]3[C@@]4(C)CC/C(=N\NC(=N)N)C(C)(C)[C@@H]4CC[C@@]3(C)[C@]1(C)CC2`, for which the 50% inhibitory concentration (IC50) is 6 µM.

For the compound `C[C@H]1[C@H](C)CC[C@]2(C(=O)O)CC[C@]3(C)C(=CC[C@@H]4[C@@]5(C)CC(=C\c6ccccc6Cl)/C(=N\NC(=N)N)C(C)(C)[C@@H]5CC[C@]43C)[C@H]12`, the 50% inhibitory concentration (IC50) was above 100 µM.

In the case of `C[C@H]1[C@H](C)CC[C@]2(C(=O)O)CC[C@]3(C)C(=CC[C@@H]4[C@@]5(C)CC(=C\c6c(Cl)cccc6Cl)/C(=N\NC(=N)N)C(C)(C)[C@@H]5CC[C@]43C)[C@H]12`, the IC50 is above 100 µM.

In the case of `C[C@H]1[C@H](C)CC[C@]2(C(=O)O)CC[C@]3(C)C(=CC[C@@H]4[C@@]5(C)CC(=C\c6ccc(Cl)cc6Cl)/C(=N\NC(=N)N)C(C)(C)[C@@H]5CC[C@]43C)[C@H]12`, the IC50 was above 100 µM.

Consider `C[C@H]1[C@H](C)CC[C@]2(C(=O)O)CC[C@]3(C)C(=CC[C@@H]4[C@@]5(C)CC(=C\c6cccc(F)c6)/C(=N\NC(=N)N)C(C)(C)[C@@H]5CC[C@]43C)[C@H]12`, for which the IC50 turned out to be 10.5 µM.

For `C[C@H]1[C@H](C)CC[C@]2(C(=O)OCc3ccc(F)cc3)CC[C@]3(C)C(=CC[C@@H]4[C@@]5(C)CC/C(=N\NC(=N)N)C(C)(C)[C@@H]5CC[C@]43C)[C@H]12`, the half-inhibitory concentration (IC50) is 12.9 µM.

Regarding `C[C@H]1[C@H](C)CC[C@]2(C(=O)OCc3c(Cl)cccc3Cl)CC[C@]3(C)C(=CC[C@@H]4[C@@]5(C)CC/C(=N\NC(=N)N)C(C)(C)[C@@H]5CC[C@]43C)[C@H]12`, the IC50 is 22.3 µM.

For `CCCCCOC(=O)[C@]12CC[C@@H](C)[C@H](C)[C@H]1C1=CC[C@@H]3[C@@]4(C)CC/C(=N\NC(=N)N)C(C)(C)[C@@H]4CC[C@@]3(C)[C@]1(C)CC2`, the half-inhibitory concentration (IC50) was found to be 22 µM.

Take `C[C@H]1[C@H](C)CC[C@]2(C(=O)O)CC[C@]3(C)C(=CC[C@@H]4[C@@]5(C)CC(=C\c6ccc(F)cc6)/C(=N\NC(=N)N)C(C)(C)[C@@H]5CC[C@]43C)[C@H]12`: the IC50 was above 100 µM.

For `Cc1ccc(COC(=O)[C@]23CC[C@@H](C)[C@H](C)[C@H]2C2=CC[C@@H]4[C@@]5(C)CC/C(=N\NC(=N)N)C(C)(C)[C@@H]5CC[C@@]4(C)[C@]2(C)CC3)cc1`, the half-maximal inhibitory concentration (IC50) was 18 µM.

`C[C@H]1[C@H](C)CC[C@]2(C(=O)OCc3cccc(Cl)c3)CC[C@]3(C)C(=CC[C@@H]4[C@@]5(C)CC/C(=N\NC(=N)N)C(C)(C)[C@@H]5CC[C@]43C)[C@H]12`: the concentration for half-maximal inhibition (IC50) turned out to be 34.1 µM.

On to `C[C@H]1[C@H](C)CC[C@]2(C(=O)O)CC[C@]3(C)C(=CC[C@@H]4[C@@]5(C)CC/C(=N\NC(N)=O)C(C)(C)[C@@H]5CC[C@]43C)[C@H]12`, for which the IC50 was 69.8 µM.

Regarding `C[C@H]1[C@H](C)CC[C@]2(C(=O)O)CC[C@]3(C)C(=CC[C@@H]4[C@@]5(C)CC[C@H](O)C(C)(C)[C@@H]5CC[C@]43C)[C@H]12` [URSOLIC ACID], the 50% inhibitory concentration (IC50) is 23.8 µM.

As to `C[C@H]1[C@H](C)CC[C@]2(C(=O)OCc3ccc(Cl)cc3)CC[C@]3(C)C(=CC[C@@H]4[C@@]5(C)CC/C(=N\NC(=N)N)C(C)(C)[C@@H]5CC[C@]43C)[C@H]12`, the half-inhibitory concentration (IC50) turned out to be 32.1 µM.

For `C[C@H]1[C@H](C)CC[C@]2(C(=O)O)CC[C@]3(C)C(=CC[C@@H]4[C@@]5(C)CC(=C\c6ccccc6)/C(=N\NC(=N)N)C(C)(C)[C@@H]5CC[C@]43C)[C@H]12`, the half-inhibitory concentration (IC50) is above 100 µM.

For the compound `C[C@H]1[C@H](C)CC[C@]2(C(=O)OCc3ccc(Cl)cc3Cl)CC[C@]3(C)C(=CC[C@@H]4[C@@]5(C)CC/C(=N\NC(=N)N)C(C)(C)[C@@H]5CC[C@]43C)[C@H]12`, the IC50 is above 100 µM.

As for `C[C@H]1[C@H](C)CC[C@]2(C(=O)O)CC[C@]3(C)C(=CC[C@@H]4[C@@]5(C)CC(=C\c6ccccc6F)/C(=N\NC(=N)N)C(C)(C)[C@@H]5CC[C@]43C)[C@H]12`, the 50% inhibitory concentration (IC50) was above 100 µM.

Consider `C[C@H]1[C@H](C)CC[C@]2(C(=O)O)CC[C@]3(C)C(=CC[C@@H]4[C@@]5(C)CC(=C\c6ccc([N+](=O)[O-])cc6)/C(=N\NC(=N)N)C(C)(C)[C@@H]5CC[C@]43C)[C@H]12`, for which the IC50 was above 100 µM.
